The target of assay [1] is T1, Type-1 angiotensin II receptor B (Rattus norvegicus, UniProt P29089).
T1 sequence (P29089 whole entry): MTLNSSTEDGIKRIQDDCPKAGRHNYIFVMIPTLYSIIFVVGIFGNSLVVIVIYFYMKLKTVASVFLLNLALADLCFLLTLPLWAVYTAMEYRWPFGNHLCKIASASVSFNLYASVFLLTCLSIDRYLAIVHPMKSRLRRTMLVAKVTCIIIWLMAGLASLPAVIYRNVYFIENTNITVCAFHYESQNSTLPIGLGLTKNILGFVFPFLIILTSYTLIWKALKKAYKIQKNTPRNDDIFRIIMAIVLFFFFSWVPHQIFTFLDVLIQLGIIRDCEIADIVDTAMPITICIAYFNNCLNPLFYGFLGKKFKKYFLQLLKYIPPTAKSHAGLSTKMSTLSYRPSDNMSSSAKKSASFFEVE
Description: Displacement of [125I]-Sar1-Ile8-A II from rat adrenal Angiotensin-1 (AT-1) receptor. Background: Loss of bound radioactivity is the signal in a displacement assay; it reports binding, not function.

Assay [2] has as its system Rattus norvegicus. Nature of the assay: Change in systolic arterial blood pressure in renal artery ligated hypertensive rats, orally dosed at 10 mg/kg. It counts as functional. The conditions noted are these: route oral. The essentials: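 Conscious male CD Sprague-Dawley rats (250-270 g) with left renal artery ligated several days earlier under ketamine. Single oral gavage, 3-8 rats/group. Systolic pressure by indirect tail-cuff sphygmomanometry before and 3 h post-dose; change reported as SAP decrease at 3 h, mean ± SEM.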

Assay [3] deals with Rattus norvegicus. Nature of the assay: Change in mean arterial blood pressure in renal artery ligated hypertensive rats, orally dosed at 1 mg/kg. It counts as functional. The conditions noted are these: route oral. In a few lines:
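Male CD Sprague-Dawley rats (250-270 g), left renal artery ligated under ketamine (100 mg/kg ip); catheterized for direct recording 2-3 days before test. Single oral gavage, 3-7 rats/group. MAP recorded before and for 16 h after dosing; value is maximal MAP decrease, mean ± SEM; decrease under 15 mmHg counted as no effect.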

As a reminder, the Ki is the dissociation constant of the complex between target and ligand, obtained from inhibition or displacement. As for `CCCc1nc(COC)n2nc(C)nc2c1Cc1ccc(-c2ccccc2-c2nn[nH]n2)cc1`, the affinity in assay [1] corresponds to a Ki of 111 nM. Further, the entries for the “Change in blood pressure” value in the assay on Rattus norvegicus [2] and in the assay with Rattus norvegicus [3] were -44.4 mmHg and -21.8 mmHg, respectively.

On to `CCCc1nc(C)n2nc(C(=O)O)nc2c1Cc1ccc(-c2ccccc2-c2nn[nH]n2)cc1`, for which the Ki in assay [1] worked out at 35 nM. In addition, the “Change in blood pressure” value with Rattus norvegicus [2] is -36.4 mmHg; in the assay on Rattus norvegicus [3] it was -13.4 mmHg.

As to `CCCc1nc(C)n2nc(S(=O)(=O)N(C)C)nc2c1Cc1ccc(-c2ccccc2-c2nn[nH]n2)cc1`, the Ki in assay [1] is 185 nM. Besides, the “Change in blood pressure” value with Rattus norvegicus [2] was -7.2 mmHg.

Regarding `CCCc1nc(C)n2nc(SCC(=O)OCC)nc2c1Cc1ccc(-c2ccccc2-c2nn[nH]n2)cc1`, the Ki in assay [1] was 99 nM. In addition, the “Change in blood pressure” value in the assay with Rattus norvegicus [2] is on record as -26.4 mmHg.

`CCCc1nc(C)n2nc(NCC(=O)OCC)nc2c1Cc1ccc(-c2ccccc2-c2nn[nH]n2)cc1` had an inhibitory constant (Ki) in assay [1] of 32 nM. The “Change in blood pressure” value in the assay with Rattus norvegicus [2] is reported as -73.6 mmHg; in the assay with Rattus norvegicus [3], -5.7 mmHg.

With `CCCCc1nc(Cl)c(CO)n1Cc1ccc(-c2ccccc2-c2nnn[nH]2)cc1` [LOSARTAN], the “Change in blood pressure” value is reported as -104.2 mmHg with Rattus norvegicus [2] and -32.9 mmHg with Rattus norvegicus [3].

For the compound `CCCCc1nc(C)n2c(S)nnc2c1Cc1ccc(-c2ccccc2-c2nn[nH]n2)cc1`, the Ki in assay [1] stood at 106 nM. Also, the entries for the “Change in blood pressure” value in the assay on Rattus norvegicus [2] and in the assay with Rattus norvegicus [3] were -86.3 mmHg and -24.3 mmHg, respectively.

For `CCCc1nc(CCC)n2nc(O)nc2c1Cc1ccc(-c2ccccc2-c2nn[nH]n2)cc1`, the Ki in assay [1] was 659 nM. In addition, the “Change in blood pressure” value in the assay on Rattus norvegicus [2] was -72.6 mmHg; in the assay on Rattus norvegicus [3] it was -22.2 mmHg.

Compound `CCCc1nc(C)n2nc(-c3ccccc3)nc2c1Cc1ccc(-c2ccccc2-c2nn[nH]n2)cc1` displayed a Ki in assay [1] of 175 nM. Moreover, the results for the “Change in blood pressure” value with Rattus norvegicus [2] and with Rattus norvegicus [3] were -48.2 mmHg and -13.3 mmHg, respectively.

As to `CCCc1nc(C)n2nc(CC)nc2c1Cc1ccc(-c2ccccc2-c2nn[nH]n2)cc1`, in assay [1], the affinity corresponds to a Ki of 8 nM. In addition, the “Change in blood pressure” value is -69 mmHg with Rattus norvegicus [2] and -8.9 mmHg with Rattus norvegicus [3].

As to `CCCCc1nc(C)n2nc(O)nc2c1Cc1ccc(-c2ccccc2-c2nn[nH]n2)cc1`, the affinity in assay [1] corresponds to a Ki of 30 nM. The “Change in blood pressure” value is reported as -91.5 mmHg with Rattus norvegicus [2] and -22.1 mmHg with Rattus norvegicus [3].

Regarding `CCCc1nc(C)n2c(=O)n(CCO)nc2c1Cc1ccc(-c2ccccc2-c2nn[nH]n2)cc1`, the affinity in assay [1] corresponds to a Ki of 6 nM. Besides, the “Change in blood pressure” value in the assay on Rattus norvegicus [2] is given as -67.9 mmHg; in the assay on Rattus norvegicus [3] it was -25.6 mmHg.

In assay [1], `CCCc1nc(C)n2c(=O)n(C)nc2c1Cc1ccc(-c2ccccc2-c2nn[nH]n2)cc1` gave a Ki of 53 nM. The “Change in blood pressure” value in the assay on Rattus norvegicus [2] is listed as -48.8 mmHg; in the assay with Rattus norvegicus [3], -25.1 mmHg.

In turn, `CCCc1nc(C)n2c(O)nnc2c1Cc1ccc(NC(=O)c2ccccc2S(=O)(=O)O)cc1` showed a Ki in assay [1] of 41 nM. Also, the “Change in blood pressure” value in the assay with Rattus norvegicus [2] is on record as -18.3 mmHg.

`CCCc1nc(C)n2nc(NC)nc2c1Cc1ccc(-c2ccccc2-c2nn[nH]n2)cc1` showed a Ki in assay [1] of 5 nM. Besides, the results for the “Change in blood pressure” value with Rattus norvegicus [2] and with Rattus norvegicus [3] were -65.3 mmHg and -23.6 mmHg, respectively.

On to `CCCc1nc(COC)n2nc(O)nc2c1Cc1ccc(-c2ccccc2-c2nn[nH]n2)cc1`, for which the Ki in assay [1] was determined as 92 nM. Also, the figures for the “Change in blood pressure” value in the assay on Rattus norvegicus [2] and in the assay with Rattus norvegicus [3] were -88.7 mmHg and -18.5 mmHg, respectively.

As for `CCCc1nc(C)n2ncnc2c1Cc1ccc(-c2ccccc2-c2nn[nH]n2)cc1`, the Ki in assay [1] worked out at 12 nM. Moreover, the “Change in blood pressure” value is listed as -89.7 mmHg with Rattus norvegicus [2] and -20.1 mmHg in the assay on Rattus norvegicus [3].

Turning to `CCCc1nc(CO)n2nc(O)nc2c1Cc1ccc(-c2ccccc2-c2nn[nH]n2)cc1`, in assay [1], the Ki stood at 10 nM. Besides, the “Change in blood pressure” value in the assay on Rattus norvegicus [2] is -40.6 mmHg; with Rattus norvegicus [3], -21.5 mmHg.

In turn, `CCCc1nc(C)n2nc(CC(=O)OCC)nc2c1Cc1ccc(-c2ccccc2-c2nn[nH]n2)cc1` registered a Ki in assay [1] of 9 nM. In addition, the “Change in blood pressure” value is given as -84 mmHg in the assay on Rattus norvegicus [2] and -18.1 mmHg in the assay on Rattus norvegicus [3].

On to `CCCc1nc(C)n2cnnc2c1Cc1ccc(-c2ccccc2-c2nn[nH]n2)cc1`, for which the Ki in assay [1] was 10 nM. Also, the “Change in blood pressure” value with Rattus norvegicus [2] was -77.2 mmHg; with Rattus norvegicus [3], -24.2 mmHg.

For `CCCc1nc(C)n2nc(N)nc2c1Cc1ccc(-c2ccccc2-c2nn[nH]n2)cc1`, the Ki in assay [1] came out at 1 nM. Moreover, the “Change in blood pressure” value in the assay with Rattus norvegicus [2] is listed as -77.2 mmHg; in the assay on Rattus norvegicus [3], -33.4 mmHg.

The compound `CCCc1nc(C)n2c(S)nnc2c1Cc1ccc(-c2ccccc2-c2nn[nH]n2)cc1` returned a Ki in assay [1] of 127 nM. Also, the entries for the “Change in blood pressure” value in the assay with Rattus norvegicus [2] and in the assay on Rattus norvegicus [3] were -90.2 mmHg and -22.4 mmHg, respectively.

Take `CCCc1nc(C)n2nc(C(=O)OCC)nc2c1Cc1ccc(-c2ccccc2-c2nn[nH]n2)cc1`: the Ki in assay [1] amounted to 23 nM. In addition, the “Change in blood pressure” value in the assay with Rattus norvegicus [2] is reported as -76.7 mmHg; in the assay with Rattus norvegicus [3], -14.9 mmHg.

In assay [1], `CCc1nc(C)n2nc(O)nc2c1Cc1ccc(-c2ccccc2-c2nn[nH]n2)cc1` yielded a Ki of 35 nM. The “Change in blood pressure” value with Rattus norvegicus [2] was -72.8 mmHg; in the assay on Rattus norvegicus [3], -20.1 mmHg.

Compound `CCCc1nc(C)n2nc(S)nc2c1Cc1ccc(-c2ccccc2-c2nn[nH]n2)cc1` came in with a Ki in assay [1] of 10 nM. Also, the “Change in blood pressure” value in the assay on Rattus norvegicus [2] was -57.8 mmHg; with Rattus norvegicus [3], -19.7 mmHg.

The compound `CCCc1nc(C)n2nc(CO)nc2c1Cc1ccc(-c2ccccc2-c2nn[nH]n2)cc1` registered a Ki in assay [1] of 5 nM. Besides, the “Change in blood pressure” value in the assay on Rattus norvegicus [2] is -62.5 mmHg; in the assay on Rattus norvegicus [3] it was -25.4 mmHg.

On to `CCCc1nc(C)n2nc(SC)nc2c1Cc1ccc(-c2ccccc2-c2nn[nH]n2)cc1`, for which the affinity in assay [1], expressed as Ki, was 174 nM. In addition, the “Change in blood pressure” value with Rattus norvegicus [2] is -32.2 mmHg; in the assay with Rattus norvegicus [3] it was -11.8 mmHg.

As to `CCCc1nc(SC)n2c(O)nnc2c1Cc1ccc(-c2ccccc2-c2nn[nH]n2)cc1`, the “Change in blood pressure” value with Rattus norvegicus [2] is on record as -15.6 mmHg.

As for `CCCc1nc(CO)n2nc(C)nc2c1Cc1ccc(-c2ccccc2-c2nn[nH]n2)cc1`, in assay [1], the Ki was found to be 27 nM. For the same compound, in the assay on Rattus norvegicus [2], the “Change in blood pressure” value is -21.4 mmHg.

With `Cc1nc(C2CC2)c(Cc2ccc(-c3ccccc3-c3nn[nH]n3)cc2)c2nc(O)nn12`, the Ki in assay [1] is 82 nM. The “Change in blood pressure” value is given as -51.1 mmHg in the assay on Rattus norvegicus [2] and -12.3 mmHg with Rattus norvegicus [3].

With `CCCc1nc(C)n2nc(OC)nc2c1Cc1ccc(-c2ccccc2-c2nn[nH]n2)cc1`, in assay [1], the inhibition constant (Ki) was found to be 27 nM. In addition, the “Change in blood pressure” value in the assay on Rattus norvegicus [2] is on record as -26.2 mmHg.

As for `CCCc1nc(C)n2nc(C(F)(F)F)nc2c1Cc1ccc(-c2ccccc2-c2nn[nH]n2)cc1`, the affinity in assay [1], expressed as Ki, was 147 nM. Further, the “Change in blood pressure” value in the assay on Rattus norvegicus [2] was -11.8 mmHg.

The compound `CCCc1ncn2ncnc2c1Cc1ccc(-c2ccccc2-c2nn[nH]n2)cc1` registered a Ki in assay [1] of 50 nM. Besides, in the assay on Rattus norvegicus [2], the “Change in blood pressure” value is -20 mmHg.

In the case of `CCCCc1nc(C)n2nc(O)nc2c1Cc1ccc(-c2ccccc2C(=O)O)cc1`, the affinity in assay [1] corresponds to a Ki of 622 nM. Besides, the “Change in blood pressure” value with Rattus norvegicus [2] is on record as -23.5 mmHg.
